One test relates to MCF7. As to the kind of experiment: Cytotoxicity against human MCF7 cells assessed as reduction in cell viability incubated for 72 hrs by alamar blue assay. The class given is functional, cell-based. The following applies: MCF7, 72 h. The procedure, abridged: (§1)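 Cells seeded in 384-well plates and dosed 24 h after plating, in quadruplicate. Viability was read by alamarBlue fluorescence at 72 h. IC50 came from nonlinear regression as the mean of 4 replicates. Growth media carried 10% FBS and 1% pen/strep: UCH1/UCH2 in 4:1 IMDM:RPMI-1640 in gel-coated flasks; A431, PANC1 and WS1 in DMEM; DU145 and MCF7 in MEM; 5637 in RPMI-1640.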
In general terms: Resazurin is reduced to fluorescent resorufin, in cell work by metabolically active cells.

The test system of a further test is 5637. Briefly: Cytotoxicity against human 5637 cells assessed as reduction in cell viability incubated for 72 hrs by alamar blue assay. It is filed as functional, cell-based. Conditions: Homo sapiens, 5637, 72 h. Summed up: as §1
In a further test the test system is DU-145. Briefly: Cytotoxicity against human DU-145 cells assessed as reduction in cell viability incubated for 72 hrs by alamar blue assay. It is filed as functional, cell-based. Conditions: DU-145, 72 h. Summed up: as §1
The subject of a further test is PANC-1. As to the kind of experiment: Cytotoxicity against human PANC1 cells assessed as reduction in cell viability incubated for 72 hrs by alamar blue assay. The class given is functional, cell-based. The following applies: PANC-1, 72 h. Summed up: as §1
A short description of test [1]: Cytotoxicity against human UCH1 cells assessed as reduction in cell viability incubated for 72 hrs by alamar blue assay. Conditions: UCH1, 72 h. The class given is functional, cell-based. The procedure, abridged: as §1
A short description of test [2]: Cytotoxicity against human UCH2 cells assessed as reduction in cell viability incubated for 72 hrs by alamar blue assay. It is filed as functional, cell-based. Conditions: UCH2, 72 h. Summed up: as §1
The next test relates to A-431. Briefly: Cytotoxicity against human A-431 cells assessed as reduction in cell viability incubated for 72 hrs by alamar blue assay. It is filed as functional, cell-based. Conditions: A-431, 72 h. Summed up: as §1
Test [3] is described as follows: Cytotoxicity against human WS1 cells assessed as reduction in cell viability incubated for 72 hrs by alamar blue assay. It is filed as cell-based. Conditions: WS1, 72 h. Summed up: as §1

Structures are written as SMILES. Bounds are passed on as bounds.

Broadly, the IC50 is the concentration needed to halve the response being measured. For the compound `Clc1nss/c1=N\c1cc(-c2ccccc2)nn1Cc1ccccc1`, the IC50 in the test with MCF7 turned out to be 30 µM; in the test on 5637, 16 µM; in the test on DU-145, 14 µM; in the test with PANC-1 it was 18 µM; in test [1], 30 µM; in test [2], 52 µM. For the same compound, the IC50 (with A-431; in test [3]) was above 100 µM throughout.
Turning to `FC(F)(F)Oc1ccc(/N=c2\ssnc2Cl)cc1Br`, the IC50 in the test on MCF7 is 73 µM; in the test on 5637, 36 µM; in the test on DU-145, 52 µM; in the test on PANC-1 it was above 100 µM; in test [1] it was 34 µM; in test [2], 85 µM. The results for the IC50 (in the test with A-431; in test [3]) were 100 µM and above 100 µM, respectively.
Regarding `N#CC1=Nc2c(c(-c3ccccc3)nn2Cc2ccccc2)SS1`, the IC50 with MCF7 was 54 µM; with 5637, 8.7 µM; in the test with DU-145 it was 32 µM; with PANC-1 it was above 100 µM; in test [1], above 100 µM; in test [2], above 100 µM. In addition, the IC50 in the test on A-431 was 54 µM; in test [3] it was 51 µM.
Take `Cc1nn(C)c2c1SSC(C#N)=N2`: the IC50 in the test on MCF7 was above 100 µM; in the test on 5637, 81 µM; in the test with DU-145, 40 µM; in the test with PANC-1, above 100 µM; in test [1], above 100 µM; in test [2] it was above 100 µM. The IC50 (in the test with A-431; in test [3]) was above 100 µM in each case.
With `Clc1nss/c1=N\c1ccc2c(c1)OCO2`, the IC50 worked out at 19 µM in the test on MCF7; 32 µM in the test on 5637; 17 µM in the test on DU-145; 24 µM in the test with PANC-1; 28 µM in test [1]; 22 µM in test [2]. For the same compound, the IC50 turned out to be 95 µM in the test with A-431 and 84 µM in test [3].
For the compound `Clc1nss/c1=N\c1nccs1`, the IC50 in the test with MCF7 worked out at 45 µM; with 5637, 15 µM; in the test with DU-145, 8.1 µM; with PANC-1, 24 µM; in test [1] it was 10 µM; in test [2] it was 22 µM. For the same compound, the IC50 in the test with A-431 was found to be 17 µM; in test [3], 24 µM.
In the case of `N#CSCCN1CCN(c2nssc2=O)CC1`, the concentration for half-maximal inhibition (IC50) in the test on MCF7 was determined as 5.4 µM; in the test with 5637 it was 39 µM; with DU-145, 3.3 µM; in the test on PANC-1 it was 11 µM; in test [1] it was 12 µM; in test [2], 14 µM. Further, the IC50 in the test on A-431 is 25 µM; in test [3], 17 µM.
As for `CSc1ccc(/N=c2\ssnc2Cl)cc1`, the IC50 in the test on MCF7 was found to be 36 µM; in the test with 5637, 34 µM; in the test on DU-145 it was 14 µM; in the test with PANC-1 it was 86 µM; in test [1] it was 38 µM; in test [2], 37 µM. In addition, the IC50 turned out to be 51 µM with A-431 and 66 µM in test [3].
On to `O=c1ssnc1N1CCN(CCSc2nc3ccccc3s2)CC1`, for which the IC50 with MCF7 worked out at 9.9 µM; in the test with 5637, 33 µM; with DU-145, 22 µM; in the test with PANC-1, 77 µM; in test [1] it was 25 µM; in test [2], 31 µM. The 50% inhibitory concentration (IC50) in the test with A-431 amounted to 90 µM; in test [3] it was 92 µM.
Turning to `O=C1c2ccccc2C(=O)N1CCN1CCN(c2nssc2=S)CC1`, the IC50 with MCF7 is 51 µM; with 5637, 25 µM; with DU-145, 23 µM; with PANC-1, 73 µM; in test [1] it was 46 µM; in test [2], above 100 µM. Further, the IC50 (with A-431; in test [3]) was above 100 µM throughout.
Turning to `O=S(=O)(Nc1nccs1)c1ccc(/N=c2\ssnc2Cl)cc1`, the IC50 in the test on MCF7 came to 49 µM; in the test on 5637 it was 27 µM; in the test on DU-145, 92 µM; in the test on PANC-1, 97 µM; in test [1] it was 30 µM; in test [2] it was 36 µM. Also, the IC50 (with A-431; in test [3]) was above 100 µM in each case.
Consider `Clc1nss/c1=N\c1ccc(Br)cc1`, for which the IC50 in the test with MCF7 is 11 µM; with 5637, 36 µM; in the test with DU-145 it was 48 µM; with PANC-1 it was 35 µM; in test [1], 43 µM; in test [2], 51 µM. Also, the half-maximal inhibitory concentration (IC50) (in the test with A-431; in test [3]) was above 100 µM each time.
`Clc1nss/c1=N\c1ccc(OCc2ccccc2)cc1`: the IC50 with MCF7 was 50 µM; with 5637 it was 13 µM; with DU-145 it was 45 µM; in the test on PANC-1, above 100 µM; in test [1], 44 µM; in test [2], above 100 µM. For the same compound, the half-maximal inhibitory concentration (IC50) (in the test with A-431; in test [3]) was above 100 µM in each case.
As to `N#CC1=Nc2c(c(-c3ccccc3)nn2-c2ccccc2)SS1`, the IC50 was 36 µM in the test with MCF7; 14 µM in the test on 5637; 16 µM in the test on DU-145; 75 µM with PANC-1; 55 µM in test [1]; 68 µM in test [2]. Moreover, the IC50 is 72 µM in the test with A-431 and above 100 µM in test [3].
With `c1ccc(/N=c2\ssnc2N2CCN(CCNc3ccccc3)CC2)cc1`, the IC50 came out at 10 µM in the test with MCF7; 18 µM in the test on 5637; 55 µM in the test with DU-145; 67 µM with PANC-1; 25 µM in test [1]; 21 µM in test [2]. Also, the IC50 is 87 µM in the test on A-431 and 55 µM in test [3].
With `CN(CCN1CCN(c2nssc2=O)CC1)c1ccccc1`, the IC50 in the test on MCF7 came out at 2.2 µM; in the test on 5637, 12 µM; with DU-145 it was 4.4 µM; in the test on PANC-1, 21 µM; in test [1] it was 12 µM; in test [2], 17 µM. Further, the figures for the IC50 (in the test on A-431; in test [3]) were 17 µM and 20 µM, respectively.
For `Clc1nss/c1=N\c1cccc(Br)c1`, the IC50 is 6.7 µM in the test with MCF7; 53 µM in the test on 5637; 27 µM in the test with DU-145; 38 µM in the test with PANC-1; 40 µM in test [1]; 59 µM in test [2]. Moreover, the IC50 in the test on A-431 was above 100 µM; in test [3] it was 94 µM.
Regarding `Cc1cc(/N=c2\ssnc2Cl)n[nH]1`, the IC50 was 18 µM in the test with MCF7; 20 µM with 5637; 14 µM with DU-145; 27 µM in the test on PANC-1; 33 µM in test [1]; 18 µM in test [2]. Also, the IC50 with A-431 worked out at 69 µM; in test [3], 40 µM.
On to `Cc1cc(/N=c2\ssnc2Cl)n(Cc2ccccc2)n1`, for which the IC50 with MCF7 was 18 µM; in the test on 5637, 2.1 µM; in the test with DU-145, 10 µM; with PANC-1 it was 26 µM; in test [1], 33 µM; in test [2], 30 µM. Moreover, the results for the IC50 (in the test on A-431; in test [3]) were 27 µM and 15 µM, respectively.
`N#Cc1cc(Br)ccc1/N=c1\ssnc1N1CCN(CCCl)CC1`: the IC50 in the test with MCF7 was found to be 4.1 µM; with 5637, 8 µM; in the test with DU-145, 15 µM; in the test on PANC-1 it was 18 µM; in test [1], 32 µM; in test [2], 23 µM. In addition, the 50% inhibitory concentration (IC50) (with A-431; in test [3]) was above 100 µM throughout.
As for `Cc1cc(OC(F)(F)F)ccc1/N=c1\ssnc1Cl`, the IC50 in the test with MCF7 is 43 µM; in the test on 5637, 47 µM; with DU-145 it was 18 µM; with PANC-1, 76 µM; in test [1], 57 µM; in test [2] it was 87 µM. Moreover, the IC50 (with A-431; in test [3]) was above 100 µM in each case.

The values are drawn from ChEMBL document CHEMBL4819119, “Design and evaluation of 1,2,3-dithiazoles and fused 1,2,4-dithiazines as anti-cancer agents” (Bioorg Med Chem Lett, 2021).
